Assays:
Format in all cases: cell-based
[1] = tested on: MIA PaCa-2 pancreatic cancer cells; assay: Cell viability, resazurin assay; conditions: 20 µM, 48 h, 5% FBS
Outline: (§1)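 Cell lines were maintained at 37°C, 5% CO2 to about 80% confluence: BxPC-3 in RPMI 1640, MIA PaCa-2 in DMEM, each with 10% FBS and penicillin/streptomycin. Trypsinized cells were plated at 1 × 10^4/well in 5% FBS medium and treated with 0–20 µM for 48 h. Resazurin (0.02% in DPBS) was added; fluorescence (ex 560/em 590 nm) was read after 2 h. EC50 came from nonlinear regression.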

[2] = tested on: BxPC-3 pancreatic cancer cells; assay: Cell viability, resazurin assay; conditions: 20 µM, 48 h, 5% FBS
Outline: as §1

MIA PaCa-2 cells = assay: Apoptosis assay, AO/EB staining; conditions: 0.5, 1 and 2 µM, 48 h, 5% FBS
Outline: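 MIA PaCa-2 cells (5 × 10^4 per chamber-slide well) exposed to test compound at 0.5, 1 and 2 µM for 48 h in medium with 5% FBS. Stained with AO/EB (10 µg/mL each) and imaged by fluorescence microscopy (x40, 480/30 nm excitation). Green intact nuclei scored as viable; orange-red, condensed nuclei as apoptotic. Images representative of triplicate experiments.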

[3] = listed as farnesylthiosalicylamide

CC(C)=CCC/C(C)=C/CC/C(C)=C/CSc1ccccc1C(N)=O [FTSA, S-t, t farnesylthiosalicylic amide]
effect on viability of the cells [1, 3]: ineffective | effect on viability of the cells [2, 3]: ineffective

CC(C)=CCC/C(C)=C/CC/C(C)=C/CSC[C@H](NC(=O)CCCCCN1CCN(C)CC1)C(=O)NC1CCCCCCC1 [8e, L-((4-methylpiperazinyl)hexanoyl)-S-(trans, trans-farnesyl) cysteine cyclooctylamide]
mode of cell death (AO/EB staining) (MIA PaCa-2 cells): signs of apoptosis were observed

CC(C)=CCC/C(C)=C/CC/C(C)=C/CSc1ccccc1C(=O)O [FTS, S-t, t farnesylthiosalicylic acid]
effect on viability of the cells ([1]; listed as salirasib): ineffective | effect on viability of the cells ([2]; listed as salirasib): ineffective

Reference: PMC4153604 (European journal of medicinal chemistry, 2014)
